This passage reports inhibition results from ChEMBL document CHEMBL2086354, “Testing the promiscuity of commercial kinase inhibitors against the AGC kinase group using a split-luciferase screen” (J Med Chem, 2012).

Each structure is given as a SMILES string. Calls of active or inactive are those of the source. The calls are words filed in the database; no cut-off is given here.

In test [1] the target is T1, cAMP-dependent protein kinase catalytic subunit PRKX (Homo sapiens) (UniProt P51817).
T1 sequence (whole entry): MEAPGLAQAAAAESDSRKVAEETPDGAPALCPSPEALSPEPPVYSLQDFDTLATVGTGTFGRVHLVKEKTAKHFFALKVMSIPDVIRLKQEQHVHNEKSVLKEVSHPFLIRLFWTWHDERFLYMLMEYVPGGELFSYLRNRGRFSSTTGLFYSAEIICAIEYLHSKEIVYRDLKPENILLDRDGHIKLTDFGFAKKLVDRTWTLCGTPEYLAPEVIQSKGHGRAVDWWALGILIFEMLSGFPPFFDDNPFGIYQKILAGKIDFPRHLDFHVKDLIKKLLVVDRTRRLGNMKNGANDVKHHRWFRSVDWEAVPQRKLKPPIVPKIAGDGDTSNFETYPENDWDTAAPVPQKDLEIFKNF
The test can be described thus: Inhibition of PRKX at 10 uM by luciferase assay. The essentials: (§1)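 Cell-free split-luciferase competitive binding assay. Cfluc-kinase fusion mRNA was co-translated with Fos-Nfluc mRNA in rabbit reticulocyte lysate at 30 °C for 90 min, frozen at −80 °C overnight and thawed on ice. Lysate held tracer 2 at 120 nM final and inhibitor at 10 μM final (DMSO), 1 h at room temperature. Luciferin reagent was added and luminescence read (1 s integration), in duplicate.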

Test [2] deals with T2, Serine/threonine-protein kinase Sgk2 (Homo sapiens) (UniProt Q9HBY8).
T2 sequence (whole entry): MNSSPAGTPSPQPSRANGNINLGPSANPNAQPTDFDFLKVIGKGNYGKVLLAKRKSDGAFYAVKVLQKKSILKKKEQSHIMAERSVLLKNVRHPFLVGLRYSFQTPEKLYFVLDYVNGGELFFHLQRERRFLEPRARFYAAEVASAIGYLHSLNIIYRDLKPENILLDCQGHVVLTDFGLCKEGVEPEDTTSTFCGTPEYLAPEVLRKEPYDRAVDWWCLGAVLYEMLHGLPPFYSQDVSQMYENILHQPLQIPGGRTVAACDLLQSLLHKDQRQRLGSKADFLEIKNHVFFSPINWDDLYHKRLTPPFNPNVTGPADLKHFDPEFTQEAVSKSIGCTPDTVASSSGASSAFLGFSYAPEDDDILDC
The test can be described thus: Inhibition of SGK2 at 10 uM by luciferase assay. The gist of the method: as §1

Test [3] addresses T3, Serine/threonine-protein kinase Sgk3 (Homo sapiens) (UniProt Q96BR1).
T3 sequence (whole entry): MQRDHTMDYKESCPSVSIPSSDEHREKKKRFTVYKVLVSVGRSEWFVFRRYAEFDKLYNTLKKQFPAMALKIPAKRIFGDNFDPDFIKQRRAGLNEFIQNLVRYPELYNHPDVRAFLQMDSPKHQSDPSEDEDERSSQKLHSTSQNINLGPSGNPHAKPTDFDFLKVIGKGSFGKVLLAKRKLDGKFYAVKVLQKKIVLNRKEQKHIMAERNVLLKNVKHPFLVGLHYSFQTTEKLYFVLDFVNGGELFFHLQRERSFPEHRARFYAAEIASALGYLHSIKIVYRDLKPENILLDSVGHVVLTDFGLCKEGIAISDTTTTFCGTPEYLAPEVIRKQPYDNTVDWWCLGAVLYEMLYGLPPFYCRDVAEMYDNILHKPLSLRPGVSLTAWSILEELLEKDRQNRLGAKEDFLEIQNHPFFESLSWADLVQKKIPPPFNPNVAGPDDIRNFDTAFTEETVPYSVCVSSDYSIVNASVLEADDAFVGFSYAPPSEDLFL
The test can be described thus: Inhibition of SGK3 at 10 uM by luciferase assay. The gist of the method: as §1

The target of test [4] is Aurora kinase B (Homo sapiens) (UniProt Q96GD4). The test can be described thus: Inhibition of Aurora kinase B at 10 uM by luciferase assay. The gist of the method:
as §1

In test [5] the target is T4, Protein kinase C epsilon type (Homo sapiens) (UniProt Q02156).
T4 sequence (whole entry): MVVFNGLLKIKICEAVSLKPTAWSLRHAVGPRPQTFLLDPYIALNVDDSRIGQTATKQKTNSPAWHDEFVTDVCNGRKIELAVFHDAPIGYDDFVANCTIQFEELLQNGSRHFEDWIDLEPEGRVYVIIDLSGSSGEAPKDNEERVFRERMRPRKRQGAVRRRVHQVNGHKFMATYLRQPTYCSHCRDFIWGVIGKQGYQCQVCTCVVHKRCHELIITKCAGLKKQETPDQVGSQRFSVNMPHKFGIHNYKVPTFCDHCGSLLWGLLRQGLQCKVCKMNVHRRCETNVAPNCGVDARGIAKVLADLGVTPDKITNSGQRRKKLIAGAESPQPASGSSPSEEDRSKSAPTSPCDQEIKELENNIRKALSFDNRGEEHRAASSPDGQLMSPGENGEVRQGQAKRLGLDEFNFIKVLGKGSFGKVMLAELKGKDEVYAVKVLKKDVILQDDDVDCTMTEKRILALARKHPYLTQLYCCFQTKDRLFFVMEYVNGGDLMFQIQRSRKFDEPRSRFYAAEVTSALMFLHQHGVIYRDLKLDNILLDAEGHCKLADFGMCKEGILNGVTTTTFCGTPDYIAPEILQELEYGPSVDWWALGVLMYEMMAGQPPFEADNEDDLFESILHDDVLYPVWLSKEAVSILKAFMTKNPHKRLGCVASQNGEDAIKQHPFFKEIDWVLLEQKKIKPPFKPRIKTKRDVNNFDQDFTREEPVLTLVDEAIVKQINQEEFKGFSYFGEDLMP
Description: Inhibition of Protein kinase C epsilon type at 10 uM by luciferase assay. The essentials: (§2)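 Cell-free split-firefly-luciferase competitive binding assay: Cfluc-kinase fusion mRNA co-translated with Fos-Nfluc mRNA in rabbit reticulocyte lysate, 30 °C for 90 min, then frozen at −80 °C and thawed on ice. Luminescence read after luciferin reagent, in duplicate. Percent inhibition = 1 − (background-subtracted signal ÷ DMSO positive control).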

Test [6] concerns the target Protein kinase C eta type (Homo sapiens) (UniProt P24723). Description: Inhibition of Protein kinase C eta type at 10 uM by luciferase assay. The gist of the method: as §1
For test [7], the target named is Protein kinase C theta type (Homo sapiens) (UniProt Q04759). Description: Inhibition of Protein kinase C theta type at 10 uM by luciferase assay. The essentials:
as §1

The target of test [8] is Serine/threonine-protein kinase 32B (Homo sapiens) (UniProt Q9NY57). Description: Inhibition of STK32B at 10 uM by luciferase assay. The essentials: as §1
The target of test [9] is T5, Myotonin-protein kinase (Homo sapiens) (UniProt Q09013).
T5 sequence (whole entry): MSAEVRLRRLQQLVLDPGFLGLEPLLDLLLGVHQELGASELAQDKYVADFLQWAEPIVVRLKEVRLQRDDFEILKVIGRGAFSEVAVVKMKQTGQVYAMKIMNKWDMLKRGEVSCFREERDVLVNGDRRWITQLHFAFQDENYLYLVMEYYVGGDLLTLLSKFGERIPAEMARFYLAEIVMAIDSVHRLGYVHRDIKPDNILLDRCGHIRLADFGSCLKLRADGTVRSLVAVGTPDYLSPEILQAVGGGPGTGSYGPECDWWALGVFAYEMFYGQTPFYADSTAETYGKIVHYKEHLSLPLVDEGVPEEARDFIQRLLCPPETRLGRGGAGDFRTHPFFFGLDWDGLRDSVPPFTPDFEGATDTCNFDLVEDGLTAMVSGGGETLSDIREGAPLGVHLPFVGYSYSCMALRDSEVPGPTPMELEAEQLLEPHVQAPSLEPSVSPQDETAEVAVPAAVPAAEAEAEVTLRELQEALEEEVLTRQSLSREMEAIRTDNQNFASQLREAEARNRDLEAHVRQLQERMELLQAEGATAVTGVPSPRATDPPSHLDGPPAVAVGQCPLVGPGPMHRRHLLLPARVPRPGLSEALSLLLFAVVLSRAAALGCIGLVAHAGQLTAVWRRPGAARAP
Description: Inhibition of DMPK at 10 uM by luciferase assay. The essentials: as §1

Test [10] has as its target Protein kinase C gamma type (Homo sapiens) (UniProt P05129). Description: Inhibition of Protein kinase C gamma type at 10 uM by luciferase assay. The essentials:
as §2

For test [11], the target named is Protein kinase C delta type (Homo sapiens) (UniProt Q05655). Description: Inhibition of Protein kinase C delta type at 10 uM by luciferase assay. The essentials: as §2
The nature of test [12]: Inhibition of Protein kinase A at 10 uM by luciferase assay. The gist of the method:
as §1

The target of test [13] is RAC-alpha serine/threonine-protein kinase (Homo sapiens) (UniProt P31749). The test can be described thus: Inhibition of AKT1 at 10 uM by luciferase assay. The gist of the method: as §2
The target in test [14] is RAC-beta serine/threonine-protein kinase (Homo sapiens) (UniProt P31751). Description: Inhibition of AKT2 at 10 uM by luciferase assay. The essentials: as §2
The target of test [15] is RAC-gamma serine/threonine-protein kinase (Homo sapiens) (UniProt Q9Y243). The test can be described thus: Inhibition of AKT3 at 10 uM by luciferase assay. The gist of the method: as §2
Test [16] concerns the target T6, Aurora kinase C (Homo sapiens) (UniProt Q9UQB9).
T6 sequence (whole entry): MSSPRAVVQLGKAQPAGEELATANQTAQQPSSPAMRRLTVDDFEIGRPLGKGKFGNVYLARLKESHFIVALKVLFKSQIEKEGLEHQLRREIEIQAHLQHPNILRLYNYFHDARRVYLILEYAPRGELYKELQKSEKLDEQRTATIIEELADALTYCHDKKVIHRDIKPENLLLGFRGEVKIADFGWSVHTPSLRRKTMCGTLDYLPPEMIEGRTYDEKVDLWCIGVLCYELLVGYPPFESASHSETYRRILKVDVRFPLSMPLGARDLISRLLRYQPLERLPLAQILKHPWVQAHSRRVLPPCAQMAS
The test can be described thus: Inhibition of Aurora kinase C at 10 uM by luciferase assay. The essentials:
as §1

Chain of Protein kinase C theta type (Homo sapiens) (Q04759 whole entry, looked up): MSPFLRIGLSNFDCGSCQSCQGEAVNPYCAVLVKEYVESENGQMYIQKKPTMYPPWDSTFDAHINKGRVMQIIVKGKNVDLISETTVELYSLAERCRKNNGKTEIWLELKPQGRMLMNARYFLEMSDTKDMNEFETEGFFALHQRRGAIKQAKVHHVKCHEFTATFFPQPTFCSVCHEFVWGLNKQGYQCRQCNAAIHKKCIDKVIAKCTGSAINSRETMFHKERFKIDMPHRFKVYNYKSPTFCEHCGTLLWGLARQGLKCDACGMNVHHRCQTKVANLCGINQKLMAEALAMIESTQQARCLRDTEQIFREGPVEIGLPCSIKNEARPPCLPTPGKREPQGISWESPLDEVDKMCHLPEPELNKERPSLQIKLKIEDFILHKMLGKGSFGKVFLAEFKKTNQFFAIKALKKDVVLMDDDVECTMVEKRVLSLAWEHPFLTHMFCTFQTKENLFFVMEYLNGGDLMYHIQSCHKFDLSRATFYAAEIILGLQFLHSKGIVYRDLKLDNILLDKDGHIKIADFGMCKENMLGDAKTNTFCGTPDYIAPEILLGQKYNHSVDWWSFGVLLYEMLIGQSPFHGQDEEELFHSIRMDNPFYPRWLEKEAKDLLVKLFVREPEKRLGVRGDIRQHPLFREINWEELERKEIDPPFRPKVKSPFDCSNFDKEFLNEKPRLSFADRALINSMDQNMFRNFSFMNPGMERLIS
Chain of Serine/threonine-protein kinase 32B (Homo sapiens) (Q9NY57 whole entry): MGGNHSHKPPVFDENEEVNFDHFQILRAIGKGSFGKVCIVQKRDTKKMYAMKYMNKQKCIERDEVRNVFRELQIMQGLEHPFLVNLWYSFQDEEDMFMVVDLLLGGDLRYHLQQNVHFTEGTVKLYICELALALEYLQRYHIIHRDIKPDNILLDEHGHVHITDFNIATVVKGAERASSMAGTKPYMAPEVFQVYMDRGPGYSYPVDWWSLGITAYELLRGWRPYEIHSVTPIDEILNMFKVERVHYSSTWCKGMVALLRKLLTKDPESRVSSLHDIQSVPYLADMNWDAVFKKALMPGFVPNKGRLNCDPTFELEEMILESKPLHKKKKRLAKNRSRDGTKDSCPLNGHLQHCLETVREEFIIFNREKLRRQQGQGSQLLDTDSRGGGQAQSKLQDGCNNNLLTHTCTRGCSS
Chain of Aurora kinase B (Homo sapiens) (Q96GD4 whole entry): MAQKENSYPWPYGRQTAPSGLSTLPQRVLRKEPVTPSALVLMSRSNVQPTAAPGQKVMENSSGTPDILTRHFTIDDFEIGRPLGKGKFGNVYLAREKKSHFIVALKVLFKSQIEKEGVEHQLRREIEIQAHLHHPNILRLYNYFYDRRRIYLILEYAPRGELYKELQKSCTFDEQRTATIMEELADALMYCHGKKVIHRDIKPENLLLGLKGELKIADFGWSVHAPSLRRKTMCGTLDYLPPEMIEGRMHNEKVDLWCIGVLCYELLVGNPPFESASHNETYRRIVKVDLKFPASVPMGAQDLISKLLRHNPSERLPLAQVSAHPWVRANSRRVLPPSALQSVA
Chain of Protein kinase C eta type (Homo sapiens) (P24723 whole entry): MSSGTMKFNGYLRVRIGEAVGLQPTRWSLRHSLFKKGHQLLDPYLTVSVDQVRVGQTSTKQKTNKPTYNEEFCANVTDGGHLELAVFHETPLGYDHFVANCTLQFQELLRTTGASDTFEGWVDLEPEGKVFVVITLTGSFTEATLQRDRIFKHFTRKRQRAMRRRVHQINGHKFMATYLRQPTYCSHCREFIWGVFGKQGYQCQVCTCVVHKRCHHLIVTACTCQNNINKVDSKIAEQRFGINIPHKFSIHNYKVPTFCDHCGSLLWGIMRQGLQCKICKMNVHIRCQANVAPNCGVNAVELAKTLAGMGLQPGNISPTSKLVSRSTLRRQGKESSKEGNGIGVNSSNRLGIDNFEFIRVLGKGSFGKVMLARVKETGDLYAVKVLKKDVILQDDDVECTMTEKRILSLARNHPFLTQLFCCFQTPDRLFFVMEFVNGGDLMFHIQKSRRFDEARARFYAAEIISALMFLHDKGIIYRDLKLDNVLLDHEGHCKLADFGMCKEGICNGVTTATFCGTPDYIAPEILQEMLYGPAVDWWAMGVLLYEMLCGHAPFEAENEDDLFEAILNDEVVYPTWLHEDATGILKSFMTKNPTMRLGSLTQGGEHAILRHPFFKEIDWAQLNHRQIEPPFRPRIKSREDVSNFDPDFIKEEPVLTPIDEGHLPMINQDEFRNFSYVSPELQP
Chain of Protein kinase C delta type (Homo sapiens) (Q05655 whole entry, looked up): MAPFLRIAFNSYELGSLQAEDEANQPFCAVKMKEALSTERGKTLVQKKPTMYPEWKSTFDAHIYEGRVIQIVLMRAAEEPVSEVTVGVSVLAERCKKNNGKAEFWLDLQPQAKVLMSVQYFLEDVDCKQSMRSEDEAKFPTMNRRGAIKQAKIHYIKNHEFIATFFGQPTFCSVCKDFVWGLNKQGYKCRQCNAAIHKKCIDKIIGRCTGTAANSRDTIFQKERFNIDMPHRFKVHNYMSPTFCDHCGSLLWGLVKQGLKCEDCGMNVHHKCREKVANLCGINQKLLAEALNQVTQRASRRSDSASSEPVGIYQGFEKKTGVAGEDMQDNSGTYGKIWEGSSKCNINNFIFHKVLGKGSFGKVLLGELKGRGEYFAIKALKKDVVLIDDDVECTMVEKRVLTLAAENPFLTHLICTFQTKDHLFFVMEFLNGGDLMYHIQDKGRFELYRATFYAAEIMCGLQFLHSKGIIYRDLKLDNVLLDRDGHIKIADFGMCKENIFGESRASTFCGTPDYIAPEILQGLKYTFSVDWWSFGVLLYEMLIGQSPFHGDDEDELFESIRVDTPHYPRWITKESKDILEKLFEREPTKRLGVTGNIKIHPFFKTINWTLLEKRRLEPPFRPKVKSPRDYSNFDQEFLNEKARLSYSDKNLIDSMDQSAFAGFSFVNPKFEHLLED
Chain of RAC-beta serine/threonine-protein kinase (Homo sapiens) (P31751 whole entry): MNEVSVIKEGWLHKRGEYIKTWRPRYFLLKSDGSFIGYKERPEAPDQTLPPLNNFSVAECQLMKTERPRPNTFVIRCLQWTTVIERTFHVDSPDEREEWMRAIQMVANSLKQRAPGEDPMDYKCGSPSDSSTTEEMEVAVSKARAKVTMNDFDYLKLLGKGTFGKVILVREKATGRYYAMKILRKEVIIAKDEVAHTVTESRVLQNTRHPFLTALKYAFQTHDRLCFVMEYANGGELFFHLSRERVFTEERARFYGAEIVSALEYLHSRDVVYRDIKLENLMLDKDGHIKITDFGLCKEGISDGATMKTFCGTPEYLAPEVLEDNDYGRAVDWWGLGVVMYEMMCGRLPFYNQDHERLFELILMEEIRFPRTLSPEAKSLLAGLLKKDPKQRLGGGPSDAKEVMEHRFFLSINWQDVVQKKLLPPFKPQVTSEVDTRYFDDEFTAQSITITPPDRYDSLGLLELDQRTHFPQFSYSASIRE
Chain of RAC-alpha serine/threonine-protein kinase (Homo sapiens) (P31749 whole entry): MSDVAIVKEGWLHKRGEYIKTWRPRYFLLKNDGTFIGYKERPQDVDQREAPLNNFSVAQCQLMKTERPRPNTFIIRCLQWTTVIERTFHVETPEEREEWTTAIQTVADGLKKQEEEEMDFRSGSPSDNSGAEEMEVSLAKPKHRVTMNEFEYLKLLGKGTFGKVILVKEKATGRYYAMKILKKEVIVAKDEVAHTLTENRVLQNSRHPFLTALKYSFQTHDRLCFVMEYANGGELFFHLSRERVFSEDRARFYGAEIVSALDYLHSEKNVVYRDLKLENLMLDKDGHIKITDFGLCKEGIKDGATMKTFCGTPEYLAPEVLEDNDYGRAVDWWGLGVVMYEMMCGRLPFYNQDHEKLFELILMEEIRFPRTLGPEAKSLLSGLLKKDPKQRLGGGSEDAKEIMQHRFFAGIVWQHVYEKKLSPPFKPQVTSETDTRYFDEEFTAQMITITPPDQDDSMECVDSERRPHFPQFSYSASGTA
Chain of RAC-gamma serine/threonine-protein kinase (Homo sapiens) (Q9Y243 whole entry): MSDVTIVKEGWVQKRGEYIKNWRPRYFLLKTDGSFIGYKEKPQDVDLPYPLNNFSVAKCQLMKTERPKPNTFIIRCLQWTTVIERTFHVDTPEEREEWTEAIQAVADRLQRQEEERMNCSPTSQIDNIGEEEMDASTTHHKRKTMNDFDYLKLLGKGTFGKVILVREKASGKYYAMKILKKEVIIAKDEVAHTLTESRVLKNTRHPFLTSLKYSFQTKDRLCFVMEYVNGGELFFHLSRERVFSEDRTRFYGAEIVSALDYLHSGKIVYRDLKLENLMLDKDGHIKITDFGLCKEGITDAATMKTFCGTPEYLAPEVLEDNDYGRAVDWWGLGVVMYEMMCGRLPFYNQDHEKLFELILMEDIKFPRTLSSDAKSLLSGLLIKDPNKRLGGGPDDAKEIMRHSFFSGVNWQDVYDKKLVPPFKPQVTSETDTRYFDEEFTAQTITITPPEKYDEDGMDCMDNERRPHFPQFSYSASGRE

With `C[C@@H](N)[C@H]1CC[C@H](C(=O)Nc2ccncc2)CC1`, the inhibition – broadly, the drop in the measured response relative to a control, in per cent – in test [1] was “Active”.
On to `O=C(c1ccc(Nc2nccc(-c3cc4ccccc4s3)n2)cc1)N1CCC(N2CCCC2)CC1`, for which the inhibition is above 60% in [2]; above 60% in test [3]; above 29% in [4]; above 29% in [5]; 83% in [6]; above 29% in test [7]. Moreover, the inhibition in [1] is above 29%.
Turning to `CO[C@@H]1[C@H](N(C)C(=O)c2ccccc2)C[C@H]2O[C@]1(C)n1c3ccccc3c3c4c(c5c6ccccc6n2c5c31)C(=O)NC4`, the inhibition result in [8] was “Active”.
Regarding `O=C1NC(=O)c2cc(Nc3ccc(F)cc3)c(Nc3ccc(F)cc3)cc21`, the inhibition in test [9] was 30%; in test [10], 22%.
Take `Cn1cc(C2=C(c3cn(CCCSC(=N)N)c4ccccc34)C(=O)NC2=O)c2ccccc21`: the inhibition in test [11], in test [5], in [10], in [6] and in [7] was 47% throughout.
On to `Cc1ccc(-c2nn(C(C)(C)C)c3ncnc(N)c23)cc1`, for which the inhibition was above 40% in [8], 32% in [9] and 19% in test [12].
Take `CN(C)CCCn1cc(C2=C(c3c[nH]c4ccccc34)C(=O)NC2=O)c2ccccc21`: the inhibition result in test [10], in test [6] and in test [7] was “inactive” each time.
As to `Fc1ccc(Cl)cc1-c1nc(Nc2ccncc2)c2nccnc2n1`, the inhibition in [13], in test [14], in test [15], in test [5], in test [6] and in [7] was above 25% throughout.
Regarding `O=S(=O)(c1cccc2cnccc12)N1CCCNCC1`, the inhibition result in [12] and in [1] was “Active” each time.
For `COc1cc2ncn(-c3cc(OCc4ccccc4C(F)(F)F)c(C(N)=O)s3)c2cc1OC`, the inhibition in test [4] and in test [16] was above 25% each time.
For the molecule `O=C1NC(=O)c2c1c1c3ccccc3[nH]c1c1[nH]c3ccccc3c21`, the inhibition entry in test [13], in test [14], in test [15], in test [11], in test [5] and in test [10] was “inactive” each time.
`O=S(=O)(c1cccc2c(O)nccc12)N1CCCNCC1`: the inhibition entry in [1] is “Active”.
For the molecule `NC(=O)Nc1sc(-c2ccc(F)cc2)cc1C(N)=O`, the inhibition in [4] and in test [16] was above 25% in each case. For the same molecule, the inhibition result in test [6] was “Active”.
In the case of `O=S(=O)(c1cccc2c(Cl)cccc12)N1CCCNCC1`, the inhibition result in test [1] was “inactive”.
In turn, `O=C1NC(=O)c2c1c1c3ccccc3n3c1c1c2c2ccccc2n1C1CCC3O1` yielded an inhibition in test [2] above 60%.
On to `COc1cc2c(Nc3ccc(NC(=O)c4ccccc4)cc3)ncnc2cc1OCCCN1CCOCC1`, for which the inhibition in test [4] and in test [16] was above 50% each time.
As to `O=S(=O)(NCCNC/C=C/c1ccc(Br)cc1)c1cccc2cnccc12`, the inhibition was 20% in test [2]; 20% in [3]; above 65% in [12]; 20% in test [6]; 20% in test [7]; above 65% in test [1].
As to `Cc1[nH]c(/C=C2\C(=O)Nc3ccc(S(=O)(=O)Cc4c(Cl)cccc4Cl)cc32)c(C)c1C(=O)N1CCC[C@@H]1CN1CCCC1`, the inhibition in test [4] and in test [16] was above 25% throughout.
Regarding `CC(C)(C)n1nc(-c2ccc(Cl)cc2)c2c(N)ncnc21`, the inhibition in test [8] was above 40%; in test [9], 32%; in test [12] it was 19%.
